Only some compounds are listed: those with a hit (about 3.6% of all), similar ones and a draw of the others.
Beta cell apopt = inhibitors of cytokine-induced beta cell apoptosis, primary screen, luminescence; INS-1E cytokine-induced death, ATP luminescence, 48 h; percent of positive-control rescue, neutral wells zero; protection from apoptosis, % (no concentration beside the values); actives 0.8% (n = 300,000); AID 435005, 2010;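 active = Every replicate reaches about 75%, or at least half do and their mean reaches it too, limit read from the data; inconclusive = At least half of replicates reach the limit but their mean does not; inactive = Under half of replicates reach the limit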;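 note: 0% = cytokine-treated negative control wells and 100% = positive control rescue; higher means more ATP so stronger rescue from cytokine killing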
CSC inhib = cancer stem cell viability inhibitors, primary screen, luminescence | inhibition, % at 7.5 µM | cancer stem cell-like cells viability | AID 2717, 2010 | actives 1.1% (n = 300,000); in the data active = inhibition above about 75%; inconclusive = no clear call, values can overlap the other calls; tested in HMLE shEcad cells
HIF act = HIF pathway transcriptional activators, primary screen, cell-based, U2OS HRE-luciferase, luminescence; AID 1910, 2009; U2OS HRE-luciferase reporter; normalized: DMSO 0%, desferrioxamine 100%; actives 0.32% (n = 300,000); activation, % at 7.5 µM (by protocol);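 active = mean activation of at least 10% of the iron chelator positive control signal, with at least half of replicates also reaching 10%; inconclusive = mean and replicate majority disagree about reaching 10%; inactive = mean and most replicates under 10%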
PfHsp90 yeast 2 = growth inhibition of PfHsp90-expressing yeast, primary screen, antimalarial PfHsp90 inhibitor project, S. cerevisiae, BacTiter-Glo luminescence, single point, set 2. BacTiter-Glo ATP, 48 h; yeast lacking PDR1 and PDR3 efflux regulators. inhibition, % at 9.4 µM. actives 0.32% (n = 310,000);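 active = every replicate shows inhibition above about 80%, whatever the replicate mean, limit read from the data; inconclusive = mean inhibition reaches the set limit but some replicate falls short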;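 note: 0% = DMSO neutral controls and 100% = 20 µM radicicol positive controls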
SKKanGAS inh = S. pyogenes SKKanGAS growth inhibitors in kanamycin, primary screen, streptokinase expression inhibitor project, SKKanGAS strain, BacTiter-Glo luminescence | 6 h | inhibition, % at 7.5 µM | actives 1.3% (n = 300,000) | AID 1662, 2009;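 active = mean replicate score, as percent of positive control median, at least 50; inconclusive = mean below 50 but one replicate at or above 50; inactive = mean and every replicate below 50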;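 note: strain carries kanamycin resistance gene driven by streptokinase promoter and grows in 40 µg/ml kanamycin; loss of luminescence reflects streptokinase promoter inhibition or plain growth inhibition; 0% = median of DMSO wells and 100% = positive control at its reference dose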
T cruzi repl = inhibitors of intracellular T. cruzi growth, primary screen, luminescence, NIH3T3 host cells; inhibition, % (test concentration not listed); actives 1.4% (n = 300,000); T. cruzi beta-gal in NIH3T3, 90 h;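 active = mean inhibition across valid replicates above about 55%, limit read from the data; inconclusive = mean below that limit but half or more replicates reach it; inactive = mean below it, under half of replicates reach it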;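 note: signal also drops with host cell toxicity which is not excluded here; 0% = plate median of DMSO wells and 100% = zero luminescence signal; higher percent means less beta-gal luminescence so fewer parasites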
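Assay system: NIH/3T3 fibroblasts plus reporter T. cruzi. Amount: NIH/3T3 cells, 5,000 per well. Buffer or medium: DMEM, 2% fetal bovine serum. Doses: compound pinned at 50 nL/well, DMSO. Schedule: ≥90 h infection period, 3 h prior cell attachment. Signal: luminescent β-galactosidase signal after 60 min lysis. Read-out: parasite load inhibition, %.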
Active calls of the source: *; ? = inconclusive; . = no result given.

SMILES	Beta cell apopt	CSC inhib	HIF act	PfHsp90 yeast 2	SKKanGAS inh	T cruzi repl
O=C(Nc1ccc(Cl)c([N+](=O)[O-])c1)Nc1nc2ccccc2s1	6	81*	1	.	40	6
COc1ccc(N=CC2CCCCC2=O)c([N+](=O)[O-])c1 (stereo not drawn)	.	.	.	-4	.	.
Cn1c2ccccc2c(=O)c2cc(C#Cc3ccccn3)ccc21	-3	82*	3	10	31	-13
COc1cccc(N2CC(O)Cn3c2nc2c3c(=O)[nH]c(=O)n2C)c1 (stereo not drawn)	-1	6	0	0	8	-5
c1coc(-c2nnc(-c3ccco3)nn2)c1	1	-3	3	-13	10	-1
C=CCNC(=O)c1c(CSc2ccc(Cl)cc2)noc1C(=O)NCc1ccccc1	2	34	1	-2	39	24
N#CCSc1nc2c(c(=O)n1Cc1ccco1)C1(CCCC1)Cc1ccccc1-2	0	83*	-48	-10	23	36
O=C(COC(=O)CCC1CCCC1)Nc1ccccc1Sc1ccccc1	-2	6	0	-2	80*	-15
O=[N+]([O-])c1cc([N+](=O)[O-])c2cc3ccccc3nc2c1	5	80*	-1	10	15	10
COc1cc(/C=N/NC(=O)c2cncc(Br)c2)cc([N+](=O)[O-])c1O	-3	11	0	-30	108*	-5
Clc1ccc(-c2nnnn2-c2ccc(Cl)c(Cl)c2)cc1Cl	11	?	0	-62	58*	.
O=C(/C(=C/O)N=Nc1ccccc1)c1ccncc1	4	15	0	.	-8	-14
O=C(/C=C/c1cccs1)NC(=S)NNC(=O)Cc1cccs1	4	34	0	-12	68*	-5
Cc1ccc(S(=O)(=O)NC2=C(N3CCN(c4ccccc4F)CC3)C(=O)c3ccccc3C2=O)cc1	4	6	1	-14	37	27
C[C@@H](C(=O)NC1CCN(Cc2ccccc2)CC1)N1C(=O)N2CCc3c([nH]c4ccccc34)[C@@]2(C)C1=O	8	-3	0	-36	1	59*
O=C(Cc1ccccc1)c1ccccc1C(=O)N1CCCCC1	-1	-4	2	-4	0	-5
CC(=O)Nc1ccc(S(=O)(=O)NC2=C(N3CCN(c4ccc(F)cc4)CC3)C(=O)c3ccccc3C2=O)cc1	85*	39	0	-5	25	-23
CC(NC(=O)Cc1ccccc1)c1cc2c(cc1Br)OCCCO2 (stereo not drawn)	2	-7	0	-17	-5	21
Cc1ccnn1-c1ccc(C(=O)NCc2ccccc2CN2CCOCC2)cc1	1	.	.	.	.	.
Cc1cccc2sc(N(CCCN(C)C)C(=O)c3cc4ccccc4oc3=O)nc12	-3	-28	0	20	-3	46
COc1cccc(/C=C2\SC(=O)N(CCC(=O)NCCCn3ccnc3)C2=O)c1	33	15	0	-2	-1	-2
CCOc1ccccc1CN1CCCC(CNC(=O)Cc2ccc(OC)cc2)C1 (stereo not drawn)	-4	1	1	0	0	59*
CCOc1ccc(N(C)S(=O)(=O)c2ccc(C)c(C(=O)OCC(=O)c3c[nH]c4ccccc34)c2)cc1	75*	17	0	9	12	35
NS(=O)(=O)c1ccc(CCNC(=O)c2ccc[nH]c2=S)cc1	-2	-1	-1	-20	1	-6
Cc1ccc(/C=C2/NC(=O)N(Cc3ccc(Br)cc3)C2=O)o1	1	19	1	109*	-1	7
SMILES	Beta cell apopt	CSC inhib	HIF act	PfHsp90 yeast 2	SKKanGAS inh	T cruzi repl
Cc1cc(=S)nc(-c2ccccn2)[nH]1	11	-6	0	-4	21	19
O=C(CNC(=O)c1ccccc1)OCc1cccc(Br)c1	-11	-10	0	4	-4	-15
CC(Nc1cccc([N+](=O)[O-])c1)C(=O)Nc1ccc(S(=O)(=O)N2CCCC2)cc1 (stereo not drawn)	.	.	.	-11	.	.
CCc1ccc(OCCNC(=O)c2ccccc2SCc2ccc(F)cc2)cc1	3	23	0	4	17	57*
Cc1c(N2C(=O)/C(=C/c3ccc(N(C)C)cc3)N(C)C2=S)c(=O)n(-c2ccccc2)n1C	.	.	.	11	.	.
CC(C)(C)S(=O)N1Cc2cc(CO)cc(-c3ccccc3)c2[C@@H]1CCO (stereo partly drawn)	.	.	.	16	.	.
COc1ccc(N2CCN(c3cc(C)c4ccc(O)cc4n3)CC2)cc1	-1	46	0	8	1	4
Cc1cccc(NC(=S)/N=C(\N)Nc2nc(C)c3ccc(C)cc3n2)c1	3	3	2	-27	?	60*
O=C(c1cccc(S(=O)(=O)NCc2ccccc2)c1)N1CCN(c2ccccc2Cl)CC1	.	.	.	-16	.	.
CCN1CCC(O)(/C=C/c2ccc(C(C)C)cc2)C(C(=O)/C=C/c2ccc(C(C)C)cc2)C1 (stereo not drawn)	.	.	.	25	.	.
COc1ccc(OC)c(NC(=O)c2nnn(Cc3ccccc3C)c2N)c1	-6	106*	0	-2	-7	2
CCCCn1c(N)c(-c2nc3ccccc3o2)c2c([N+](=O)[O-])nn(C)c(=O)c21	-4	-11	0	1	1	8
CC1=NN(/C(=N\c2nnc(C)s2)Nc2ccc(C(C)(C)C)cc2)[C@H](c2ccc(C)cc2)S1	12	52	2	49	58*	57*
S=C(Nc1ccc(Oc2ccccc2)cc1)NC1CCCCCC1	6	95*	1	-61	18	11
CCOC(=O)C1=C(N)N2C(=O)C(C)SC2=C(C(=O)OC)C1c1ccccc1OC (stereo not drawn)	-9	-9	.	133*	.	.
Cc1ccc(OCC(=O)Nc2nc(C)c(Cl)cc2Cl)c([N+](=O)[O-])n1	-1	-9	.	-3	.	.
CC(=O)N1CCOc2ccc(S(=O)(=O)N3CCC(C)CC3)cc21	-3	-6	1	9	-2	-9
COc1cccc(OCC(O)CN2CCN(CCN3C(=O)c4cccc5cccc(c45)C3=O)CC2)c1 (stereo not drawn)	17	23	0	-6	10	70*
COc1cnc(-c2ccccn2)nc1Sc1ccccc1	50	17	2	-43	91*	65*

From PubChem BioAssay
